High-throughput results (PubChem BioAssay)
Sampled rows, rich in hits. Any-hit rate of the full collection: about 5.8%.
14-3-3 Bad inh: disrupts binding of bovine 14-3-3 zeta to phospho-Bad peptide; P63103; TR-FRET 14-3-3zeta/Dy647-pBad peptide displacement, 1 h; AID 781; inhibition, % at 21.7 µM; hit rate 0.71% among 220,000;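 active = inhibition above about 70%, limit read from the data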;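 note: 0% = full 14-3-3 plus peptide FRET controls and 100% = background without 14-3-3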
Target sequence (P63103 whole entry, looked up): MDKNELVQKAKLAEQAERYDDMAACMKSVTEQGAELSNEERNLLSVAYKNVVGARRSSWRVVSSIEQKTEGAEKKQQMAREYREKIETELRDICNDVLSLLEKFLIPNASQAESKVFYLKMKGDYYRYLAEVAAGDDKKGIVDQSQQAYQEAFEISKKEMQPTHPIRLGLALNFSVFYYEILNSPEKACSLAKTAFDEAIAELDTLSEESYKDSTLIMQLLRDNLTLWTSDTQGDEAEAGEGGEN
RBBP9 inhibitor: blocks human serine hydrolase RBBP9; inhibition, % at 7.94 µM; hit rate 0.2% among 220,000; AID 1515; O75884; recombinant RBBP9, FP-Rh probe fluorescence polarization;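 active = inhibition above the campaign mean of all tested compounds plus 3 SD, cut at about 14% in these data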;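 note: plate controls were DMSO wells with RBBP9 for no effect and wells lacking RBBP9 protein for full effect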
Target sequence (O75884 whole entry, looked up): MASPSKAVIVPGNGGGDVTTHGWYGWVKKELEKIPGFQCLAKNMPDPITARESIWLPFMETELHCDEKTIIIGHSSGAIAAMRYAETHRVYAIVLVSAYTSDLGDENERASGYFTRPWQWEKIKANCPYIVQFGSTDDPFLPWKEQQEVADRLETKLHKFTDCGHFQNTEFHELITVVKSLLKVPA
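Test system: recombinant human RBBP9; Timing: 30 min then 45 min, 25 °C; Detection: fluorescence polarization; Control set: RBBP9 with DMSO as uninhibited control, no-protein wells as full inhibition; Compound dosing: one concentration, 7.94 µM nominal, 0.794% DMSO; Probe or stimulus: FP-Rh activity-based probe, 375 nM before mixing.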
ROMK primary: modulates human ROMK potassium channel activity; P48048; Tet-inducible ROMK, thallium flux fluorescence; actives lie on both sides; B-score at 10 µM; hit rate 2% among 130,000; AID 1918;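 active = signal ratio slope over the read window, or its plate-corrected B-score, at least 3 SD from the plate mean, either direction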;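 note: B-score of the F/F0 ratio slope over 7 to 12 s after thallium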
Cl transport mod: KCC2 (human) Cl- transport modulation. Q9H2X9. AID 1456. hit rate 2.2% among 190,000. B-score of Tl+ flux slope (higher = more flux/activation; lower = inhibition) at 10 µM. KCC2 cells, thallium flux FluoZin-2 fluorescence;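 active = thallium flux slope and its plate-corrected score both differing from the plate sample mean at a set confidence after two filtering rounds, in either direction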;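 note: slope of fluorescence scaled to starting intensity during 10 to 20 s after thallium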
NCF1 inh: blocks human p47phox regulatory protein of NADPH oxidases; p47phox/p22phox peptide binding, fluorescence polarization, 2 h; AID 1274; hit rate 0.53% among 220,000; inhibition, % at 24.7 µM;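 active = inhibition above about 30%, limit read from the data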;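 note: 0% = p47phox with labelled peptide and 100% = labelled peptide alone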
WT yeast gro inh: growth inhibition of WT yeast, mitochondrial fusion screen | hit rate 2.1% among 190,000 | inhibition, % at 10 µM | mitochondrial fusion phenotypic screen, WT strain; in the data active = inhibition above about 58%; tested in S. cerevisiae
Numbers without * were called inactive; · = not tested or not shown.

SMILES	14-3-3 Bad inh	RBBP9 inhibitor	ROMK primary	Cl transport mod	NCF1 inh	WT yeast gro inh
O=C(c1ccc(-n2cccc2)cc1)N1CCN(Cc2ccccc2)CC1	91.3*	-4.8	·	-3.09	5.5	-21.3
C=CC[n+]1ccc(/C=C2\C=Cc3cc(C)ccc3N2CC)c2ccccc21	-7.2	1.0	-1.4	-0.579	-121.8	86.7*
COc1cc(/C=C(\C#N)C(=O)NC2CCCCC2)ccc1OCc1ccc(C(=O)O)cc1	-2.8	-6.6	-0.751	-2.59	-14.7	-9.8
O=c1cnnc(SCc2ccc([N+](=O)[O-])cc2)[nH]1	-6.3	1.3	0.781	-0.105	-14.3	12.9
O=C(c1ccc2c(=O)n(C3CCCC3)c(=S)[nH]c2c1)N1CCc2ccccc21	-13.7	-7.6	·	17.5*	-19.1	15.9
COc1cccc(NC(=O)CCNC(=O)Cn2ccc3ccccc3c2=O)c1	-2.4	5.0	-1.23	·	-98.3	-0.4
COc1ccc(O[C@H]2C=C[C@@H](c3ccccc3)O[C@@H]2COC(=O)CC/C(C)=N/O[C@@H](C)CN2CCCCc3nc(C)c(C)cc32)cc1	-1.8	-10.9	-1.96	0.0295	-67.3	66.7*
Clc1ccc(-c2csc(N/N=C\c3cccnc3)n2)cc1	76.2*	-1.5	-0.608	-0.308	12.3	20.5
CN(C)Cc1c(O)ccc2c3c(c(=O)oc12)CCCCC3	7.3	5.1	0.944	-0.128	-4.4	·
COc1ccc(NC(=O)CCn2nc(C)cc2C)cc1	-13.3	5.7	0.578	-0.121	55.9*	13.3
CCN(CC)S(=O)(=O)c1cc(NC(=O)C(C)OC(=O)c2[nH]c(C)c(C(C)=O)c2C)ccc1C (centres undefined)	-23.7	-6.0	·	-1.68	-18.6	1.7
O=C(CSC1=NC2(CCCCC2)N=C1c1ccccc1)Nc1ccc2c(c1)OCCO2	6.8	-4.6	0.497	2.01	-3.5	23.7
O=C(CSc1ncnc2[nH]ncc12)Nc1nc(-c2ccc(F)c(F)c2)cs1	73.8*	-23.1	-1.17	0.0666	-75.4	25.5
CC(C)OCCCNC(=O)NC(=O)c1ccc(Cl)cc1	-7.4	-3.9	0.498	-0.489	1.2	-1.9
CCC(C)N1CCN(C(=O)c2cccs2)CC1 (centres undefined)	70.4*	1.4	1.3	0.295	-15.4	-1.5
O=C(Cn1nnc2ccccc21)NNC(=O)c1ccccc1	-0.4	10.9	·	0.323	1.8	·
CCn1c(=O)n(CCOC)c(=O)c2c3c(sc21)CCCC3	0.8	-8.1	-0.533	-1.73	-5.8	0.5
C=CCNC1=C(Cl)C(=O)N(c2cccc(Cl)c2Cl)C1=O	0.5	-8.5	·	-0.511	-4.0	64.4*
COc1cc2oc(-c3ccc(O)cc3)cc(=O)c2c(O)c1OC	-0.7	·	·	-0.424	41.0*	·
Oc1[nH]c2ccccc2c1N=NC(=S)NCC1CCCO1 (centres undefined)	3.6	5.5	·	4.17*	-5.1	8.6
CC(=O)Nc1ccccc1NC(=O)c1cc(C)ccc1C	-2.8	-1.9	0.491	0.0348	0.9	-5.1
O=C(c1ccncc1)N1CCN(C(=O)c2cccs2)CC1	-2.5	-7.2	·	·	-19.2	7.6
Cc1ccccc1OCCNc1cc(N2CC(C)NC(C)C2)ccc1[N+](=O)[O-] (centres undefined)	-1.2	-4.9	-0.7	-0.00404	-0.7	86.6*
COCCNC(=O)CC(NS(=O)(=O)c1ccc(C)cc1)c1ccco1 (centres undefined)	-3.5	-2.0	·	-0.314	-0.1	73.4*
CCCC(NC(=S)NCC1CCCO1)C12CC3CC(CC(C3)C1)C2 (centres undefined)	7.0	-2.1	-0.146	-1.59	-1.7	79.0*
SMILES	14-3-3 Bad inh	RBBP9 inhibitor	ROMK primary	Cl transport mod	NCF1 inh	WT yeast gro inh
CCOc1ccc2ccccc2c1/C=N/NC(=O)CNC(=O)Cc1ccccc1	-15.8	-3.7	1.07	0.152	-8.8	15.5
O=C(NNc1ncc(C(F)(F)F)cc1Cl)c1ccc(Cl)c(Cl)c1	-8.3	0.0	·	·	-5.8	·
COc1cccc(C(=O)c2c(C)c(CCC#N)n3ccccc23)c1	-3.4	-2.4	-0.465	0.426	-5.7	10.3
CC1CC(N(C(=O)c2ccccc2Cl)c2ccccc2)c2ccccc2N1 (centres undefined)	-1.1	-5.3	·	·	-8.0	67.1*
CC1CN(C(=O)/C(C#N)=C2\N=C(NC(=O)c3ccc(F)cc3)c3ccccc32)CC(C)O1 (centres undefined)	2.2	-5.1	·	·	-1.9	·
COC(=O)c1cc2c(cc1Cl)N1CCCCCC1=NS2(=O)=O	-5.9	-5.9	·	-0.164	-1.5	·
O=C(CSCc1cccc(Cl)c1)Nc1ccccc1-c1ccccc1	7.7	-13.6	1.01	-1.29	4.7	64.0*
